In the library only some 3.5% were active in any assay of this set; here they are far more common.
MrgX1 antag = human MrgX1 receptor antagonism, primary screen | MRGX1-HEK293 calcium flux, Fluo-4, BAM8-22 antagonism; active compounds read low | B-score at 10 µM | 310,000 tested, 1.3% active;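 active means calcium-response B-score plate-corrected more than 3 library SD below zero, starting fluorescence within 5 deviations, no agonist response on first addition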;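 further: peak minus trough fluorescence over baseline after final BAM8-22 challenge near maximal dose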
Target sequence (Q96LB2 whole entry, looked up): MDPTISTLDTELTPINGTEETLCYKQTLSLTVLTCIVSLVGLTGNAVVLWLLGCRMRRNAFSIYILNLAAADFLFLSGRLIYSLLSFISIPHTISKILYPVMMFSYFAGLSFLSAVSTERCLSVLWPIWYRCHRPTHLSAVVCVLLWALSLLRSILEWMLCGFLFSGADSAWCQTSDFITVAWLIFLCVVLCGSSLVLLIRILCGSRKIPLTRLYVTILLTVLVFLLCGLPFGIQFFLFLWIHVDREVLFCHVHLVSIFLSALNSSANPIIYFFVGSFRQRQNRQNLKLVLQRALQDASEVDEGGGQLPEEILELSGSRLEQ
RGS4 pot = RGS4 potentiation or activation; B-score at 10 µM; 310,000 tested, 0.92% active; HEK293 M3R/inducible RGS4, carbachol calcium flux Fluo4; active compounds read low; AID 463111;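 active means B-score of the integrated calcium signal more than 4 SD below the library mean, with starting fluorescence not abnormally high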;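 further: negative B-score means reduced calcium response which marks RGS4 activation or potentiation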
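Assay system: Inducible-RGS4 HEK293 cells carrying M3 receptor | Schedule: Compound preincubation 20 min at room temperature before agonist | Signal: Kinetic calcium fluorescence imaging with Fluo4-AM dye, 2 µM | Read-out basis: B score from integrated fluorescence ratio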
MrgX1 ag = human MrgX1 receptor agonism, primary screen; MrgX1-HEK293 cells, Fluo-4 calcium fluorescence, agonist mode; active compounds read high; 310,000 tested, 0.44% active; B-score at 10 µM;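 active means calcium response B-score plate-corrected fluorescence ratio at least 3 library SD, with starting fluorescence B-score inside 5 SD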
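Test system: HEK293 cells stably expressing human MrgX1 receptor; Input: fifteen thousand cells per well; Dosing: compound delivered in addition one of three; Schedule: overnight seeding, then 1 h dark dye loading; Technique: Fluo-4 NW calcium fluorescence; Measure: B-scored fluorescence response ratio; Controls: positive and negative controls per plate.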
RGS4 inh = inhibitors of human RGS4; 310,000 tested, 0.45% active; HEK293 M3R/RGS4 inducible, Fluo-4 calcium flux; active compounds read high; triggered by carbachol at its EC20; P49798; B-score at 10 µM;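 active means B-score, a plate-corrected calcium signal, over three deviations above library mean, with baseline fluorescence within five deviations of library mean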;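 further: RGS4 expression induced by doxycycline in cells with stable M3 receptor; B-score is computed from the integrated fluorescence ratio over baseline after carbachol; higher B-score means a larger calcium signal and so more RGS4 inhibition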
Target sequence (P49798 whole entry, looked up): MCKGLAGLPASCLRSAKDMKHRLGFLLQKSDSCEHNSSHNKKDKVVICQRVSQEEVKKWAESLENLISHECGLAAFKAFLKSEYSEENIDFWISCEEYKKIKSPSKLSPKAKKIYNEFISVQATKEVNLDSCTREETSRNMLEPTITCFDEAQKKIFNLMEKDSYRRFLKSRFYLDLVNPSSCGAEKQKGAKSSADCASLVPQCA
MrgX1 PAM = allosterically activates human MrgX1 receptor signaling; B-score at 10 µM; AID 588675; 310,000 tested, 0.63% active; MrgX1-HEK293, Fluo-4 calcium flux, FDSS; active compounds read high;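 active means plate-corrected calcium response at least 3 library SD above typical, normal starting fluorescence, not activating the receptor alone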;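 further: compound read alongside a low EC10 to EC30 dose of BAM8-22 agonist; peak minus trough fluorescence over baseline measured at the second addition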
RGS4 block valid = RGS4 inhibitor validation. 1,700 tested, 65% active. AID 492999. HEK293 M3R/RGS4, carbachol calcium Fluo-4 fluorescence; carbachol added at its EC20; 0 = buffer wells, 100 = carbachol control. calcium response, % at 10 µM. shares compounds with RGS4 inh;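 active means duplicate-averaged calcium response above the buffer-only control mean plus 5 SD of those controls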;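 further: integrated fluorescence ratio F max minus min over baseline F0; higher response in RGS4-induced cells means RGS4 inhibition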
RGS4 uninduced = counter-screen for RGS4 inhibitors: effect in non-induced cells; HEK293 M3R non-induced, carbachol calcium Fluo-4; submaximal (EC20) carbachol stimulus; buffer wells 0%, carbachol control wells 100%; shares compounds with RGS4 inh; 1,900 tested, 20% active; activity (percent), % at 10 µM; call rule not given here;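 further: RGS4 induction absent so cells express M3R without RGS4; higher means more calcium signal and flags a non-specific hit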
M3R basal Ca ctr = second RGS4 inhibitor counter-screen in uninduced cells lacking carbachol. calcium response (agonist-mode artifact), % at 10 µM. 1,900 tested, 22% active. AID 493001. shares compounds with RGS4 inh. HEK293 M3R/RGS4 non-induced, Fluo-4 calcium, no carbachol; normalised: buffer wells 0%, carbachol wells 100%;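 active means duplicate-averaged calcium rise in uninduced cells above buffer wells' mean plus 5 SD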
An asterisk follows results filed as active.

`Cc1cccc(NCC(=O)N/N=C\c2cccc(Oc3ccccc3)c2)c1` gave MrgX1 antag inactive, RGS4 pot inactive, MrgX1 ag inactive, RGS4 inh inactive, MrgX1 PAM inactive, RGS4 uninduced inactive and M3R basal Ca ctr inactive.
Screening CCOC(=O)CCc1c(C)nc2cc(-c3ccccc3OC)[nH]n2c1=O returned MrgX1 antag inactive, RGS4 pot inactive, MrgX1 ag inactive, RGS4 inh inactive and MrgX1 PAM inactive.
C/C(=N\NC(=S)NCc1ccccc1)c1ccccc1 was read as MrgX1 antag inactive, RGS4 pot inactive, MrgX1 ag inactive, RGS4 inh inactive and MrgX1 PAM inactive.
Screening O=C(/C=C/c1ccc([N+](=O)[O-])cc1)c1ccco1 returned MrgX1 antag inactive, RGS4 pot inactive, MrgX1 ag inactive, RGS4 inh 11*, MrgX1 PAM inactive, RGS4 block valid 12%*, RGS4 uninduced inactive and M3R basal Ca ctr inactive.
For CC(=O)c1cccc(S(=O)(=O)N2CCC(C(=O)O)(c3ccccc3)CC2)c1 the results were MrgX1 antag inactive, RGS4 pot inactive, MrgX1 ag inactive, RGS4 inh inactive and MrgX1 PAM inactive.
For Cc1ccc(C(=O)CNc2ccc(Cl)cc2)cc1 the results were MrgX1 antag inactive, RGS4 pot inactive, MrgX1 ag inactive, RGS4 inh inactive and MrgX1 PAM inactive.
Screening CSCC[C@H](NC(=O)N1CCn2c1nc1ccccc12)C(=O)NC1CC1 returned MrgX1 antag inactive, RGS4 pot inactive, MrgX1 ag inactive, RGS4 inh inactive and MrgX1 PAM inactive.
For CCN(C(=O)COC(=O)/C=C/c1c(C)nn(-c2ccccc2)c1C)C1CCS(=O)(=O)C1 (centres undefined) the results were MrgX1 antag inactive, RGS4 pot inactive, MrgX1 ag inactive, RGS4 inh inactive and MrgX1 PAM inactive.
CC(C)(C)NC(=O)C1CC(=O)N(CCc2ccc(F)cc2)C1 (centres undefined) was read as MrgX1 antag inactive, RGS4 pot inactive, MrgX1 ag inactive, RGS4 inh inactive and MrgX1 PAM inactive.
`COc1ccccc1-c1cn[nH]c1-c1ccc(OCc2ccccc2)cc1O` gave MrgX1 antag inactive, RGS4 pot inactive, MrgX1 ag inactive, RGS4 inh inactive and MrgX1 PAM inactive.
`CC(C)N1C(=O)S/C(=C/c2ccccc2OCc2ccc(C(=O)O)cc2)C1=O` gave MrgX1 antag inactive, RGS4 pot inactive, MrgX1 ag inactive, RGS4 inh inactive, MrgX1 PAM inactive, RGS4 block valid inactive, RGS4 uninduced inactive and M3R basal Ca ctr inactive.
`CCC(=O)Nc1nonc1-c1nc2ccccc2n1Cc1ccccc1` gave MrgX1 antag inactive, RGS4 pot inactive, MrgX1 ag inactive, RGS4 inh inactive and MrgX1 PAM inactive.
Screening COc1ccc(CCC(=O)NCCS(=O)(=O)N2CCN(c3ccccc3OC)CC2)cc1 returned MrgX1 antag inactive, RGS4 pot inactive, MrgX1 ag inactive, RGS4 inh inactive and MrgX1 PAM inactive.
O=C(CC1S/C(=N/N=C2CCCCCC2)NC1=O)Nc1ccccc1C(F)(F)F (centres undefined) was read as MrgX1 antag inactive, RGS4 pot inactive, MrgX1 ag inactive, RGS4 inh inactive and MrgX1 PAM inactive.
`O=C1[C@H]2[C@@H](C(=O)N1c1cc(Cl)cc(Cl)c1)[C@]1(C(=O)Nc3ccccc31)N1CCC[C@@H]21` gave MrgX1 antag inactive, RGS4 pot inactive, MrgX1 ag inactive, RGS4 inh 5.2*, MrgX1 PAM inactive, RGS4 block valid inactive, RGS4 uninduced inactive and M3R basal Ca ctr inactive.
Screening Cc1ccc(C=Nc2ccc(N(C)C)cc2)o1 returned MrgX1 antag inactive, RGS4 pot inactive, MrgX1 ag inactive, RGS4 inh 5.3*, MrgX1 PAM inactive, RGS4 block valid 10%*, RGS4 uninduced inactive and M3R basal Ca ctr inactive.
OCCOCCn1c(C(CO)Nc2nc(-c3cccc(Br)c3)cs2)nc2ccccc21 (centres undefined) was read as MrgX1 antag inactive, RGS4 pot inactive, MrgX1 ag inactive, RGS4 inh inactive, MrgX1 PAM inactive, RGS4 uninduced inactive and M3R basal Ca ctr 7.5%*.
For CN(C)CCNC(=O)c1cccc(S(=O)(=O)Nc2ccc(F)cc2)c1 the results were MrgX1 antag inactive, RGS4 pot inactive, MrgX1 ag inactive, RGS4 inh inactive and MrgX1 PAM inactive.
C/C(=N\Nc1nc2c(s1)CCCC2)c1ccccc1 was read as MrgX1 antag inactive, RGS4 pot inactive, MrgX1 ag inactive, RGS4 inh inactive and MrgX1 PAM inactive.
Screening O=C1Cc2ccccc2N1c1ccccc1 returned MrgX1 antag inactive, RGS4 pot inactive, MrgX1 ag inactive, RGS4 inh inactive and MrgX1 PAM inactive.
CC1CCCC(NC(=O)CNCc2ccccc2F)C1C (centres undefined) was read as MrgX1 antag inactive, RGS4 pot inactive, MrgX1 ag inactive, RGS4 inh inactive and MrgX1 PAM inactive.
For Cn1c(=O)c2c(O)c([N+](=O)[O-])c(=O)n(C)c2n(C)c1=O the results were MrgX1 antag inactive, RGS4 pot inactive, MrgX1 ag inactive, RGS4 inh inactive and MrgX1 PAM inactive.

Screening data from PubChem.
